Measured values from ChEMBL document CHEMBL1255227, “Novel pyridylmethylamines as highly selective 5-HT(1A) superagonists” (J Med Chem, 2010).

Key:
[1] = Displacement of [3H]Prazosin from adrenergic alpha1 receptor in pig cortex membranes; format: cell membranes, Sus scrofa
D(2) dopamine receptor [2] = molecular target: T1, D(2) dopamine receptor (Homo sapiens, UniProt P14416); experiment: Displacement of [3H]Spiperone from human dopamine D2 short receptor
Outline: (§1)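 Membranes from CHO cells stably expressing the human receptor, at 5-20 μg protein/assay tube, were competed against [3H]spiperone at 0.1-0.4 nM final. […] IC50 came from sigmoid nonlinear regression.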

[3] = Displacement of [3H]8-OH-DPAT from 5-HT1A receptor in pig cortex membranes; format: cell membranes, Sus scrofa
D(4) dopamine receptor = molecular target: T2, D(4) dopamine receptor (Homo sapiens, UniProt P21917); experiment: Displacement of [3H]Spiperone from human dopamine D4.4 receptor; outline: as §1
T2 sequence (P21917 whole entry): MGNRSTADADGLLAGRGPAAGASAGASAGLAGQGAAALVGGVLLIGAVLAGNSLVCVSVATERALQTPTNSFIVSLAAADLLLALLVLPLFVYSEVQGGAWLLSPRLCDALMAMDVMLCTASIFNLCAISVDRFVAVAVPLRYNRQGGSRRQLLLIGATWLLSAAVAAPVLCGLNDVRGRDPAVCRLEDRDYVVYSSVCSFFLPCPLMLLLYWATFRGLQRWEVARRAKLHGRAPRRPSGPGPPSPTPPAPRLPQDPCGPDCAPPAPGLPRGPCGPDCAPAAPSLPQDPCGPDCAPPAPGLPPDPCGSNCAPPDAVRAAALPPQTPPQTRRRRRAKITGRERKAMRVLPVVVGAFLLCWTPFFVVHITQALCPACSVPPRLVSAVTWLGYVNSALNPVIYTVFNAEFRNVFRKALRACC

[4] = molecular target: T3, 5-hydroxytryptamine receptor 1A (Homo sapiens) (UniProt P08908); experiment: Intrinsic activity at human 5-HT1A receptor expressed in CHO cells assessed as increase of serotonin-induced [35S]GTPgammaS binding relative to serotonin; format: functional, cell-based
T3 sequence (whole entry): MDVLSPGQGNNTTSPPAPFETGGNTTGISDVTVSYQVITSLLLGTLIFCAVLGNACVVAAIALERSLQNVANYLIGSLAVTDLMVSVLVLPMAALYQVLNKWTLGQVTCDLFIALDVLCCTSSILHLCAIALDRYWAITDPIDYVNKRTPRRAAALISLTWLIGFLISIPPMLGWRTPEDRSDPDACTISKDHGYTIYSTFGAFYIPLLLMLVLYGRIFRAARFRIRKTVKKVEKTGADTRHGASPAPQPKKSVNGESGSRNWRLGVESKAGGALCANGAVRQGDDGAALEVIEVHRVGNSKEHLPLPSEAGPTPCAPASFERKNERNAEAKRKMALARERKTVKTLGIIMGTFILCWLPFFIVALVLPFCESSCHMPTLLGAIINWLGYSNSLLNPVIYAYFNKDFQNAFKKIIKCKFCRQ
Outline: (§2)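 Membranes from CHO cells stably expressing human 5-HT1A were incubated with 0.1 nM [35S]GTPγS and test compound at eight concentrations (0.01-10000 nM), in hexaduplicate. Values come from a mean curve of four experiments. Emax is expressed relative to the maximal serotonin effect.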

[5] = Displacement of [3H]RX821002 from adrenergic alpha2 receptor in pig cortex membranes
[6] = molecular target: 5-hydroxytryptamine receptor 2A (Sus scrofa, UniProt P50129); experiment: Displacement of [3H]Ketanserin from 5-HT2 receptor in pig cortex membranes; format: cell membranes
5-hydroxytryptamine receptor 2A, sequence (P50129 whole entry): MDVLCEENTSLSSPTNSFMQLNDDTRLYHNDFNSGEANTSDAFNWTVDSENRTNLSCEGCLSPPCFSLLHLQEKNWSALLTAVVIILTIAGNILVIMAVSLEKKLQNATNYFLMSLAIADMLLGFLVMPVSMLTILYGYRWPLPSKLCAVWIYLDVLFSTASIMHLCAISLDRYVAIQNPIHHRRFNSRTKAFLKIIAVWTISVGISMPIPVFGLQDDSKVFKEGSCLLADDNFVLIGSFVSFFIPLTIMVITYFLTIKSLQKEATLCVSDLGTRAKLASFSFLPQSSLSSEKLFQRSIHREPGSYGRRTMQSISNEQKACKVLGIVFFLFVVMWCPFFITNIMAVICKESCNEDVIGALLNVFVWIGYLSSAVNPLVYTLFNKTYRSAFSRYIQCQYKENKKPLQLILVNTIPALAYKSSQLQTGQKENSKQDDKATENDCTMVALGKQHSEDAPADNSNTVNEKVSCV

D(3) dopamine receptor = D(3) dopamine receptor (Homo sapiens, UniProt P35462); experiment: Displacement of [3H]Spiperone from human dopamine D3 receptor; outline: as §1
D(3) dopamine receptor, sequence (P35462 whole entry): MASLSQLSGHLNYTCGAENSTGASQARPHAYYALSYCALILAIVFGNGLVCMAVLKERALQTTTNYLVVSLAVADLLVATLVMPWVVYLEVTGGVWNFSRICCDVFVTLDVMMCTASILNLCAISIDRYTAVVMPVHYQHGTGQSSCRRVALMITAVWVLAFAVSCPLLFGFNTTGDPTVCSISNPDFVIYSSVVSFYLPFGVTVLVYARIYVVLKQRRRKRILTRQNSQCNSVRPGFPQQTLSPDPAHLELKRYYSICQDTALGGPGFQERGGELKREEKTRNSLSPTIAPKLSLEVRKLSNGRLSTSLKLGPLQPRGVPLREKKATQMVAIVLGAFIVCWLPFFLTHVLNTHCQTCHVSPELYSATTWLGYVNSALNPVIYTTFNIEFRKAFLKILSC

D(2) dopamine receptor [7] = molecular target: T1, D(2) dopamine receptor; experiment: Displacement of [3H]Spiperone from human dopamine D2 long receptor; outline: as §1
[8] = molecular target: T4, 5-hydroxytryptamine receptor 1A (Homo sapiens, UniProt P08908); experiment: Intrinsic activity at human 5-HT1A receptor expressed in CHO cells assessed as increase of serotonin-induced [35S]GTPgammaS binding; format: functional, cell-based; outline: as §2
T4 sequence (P08908 whole entry): T3 sequence (whole entry)

[9] = Displacement of [3H]WAY-100635 from 5-HT1A receptor in pig cortex membranes; format: cell membranes, Sus scrofa
D(1A) dopamine receptor = D(1A) dopamine receptor (Sus scrofa, UniProt P50130); experiment: Displacement of [3H]SCH23390 from dopamine D1 receptor in pig striatal membranes
D(1A) dopamine receptor, sequence (P50130 whole entry): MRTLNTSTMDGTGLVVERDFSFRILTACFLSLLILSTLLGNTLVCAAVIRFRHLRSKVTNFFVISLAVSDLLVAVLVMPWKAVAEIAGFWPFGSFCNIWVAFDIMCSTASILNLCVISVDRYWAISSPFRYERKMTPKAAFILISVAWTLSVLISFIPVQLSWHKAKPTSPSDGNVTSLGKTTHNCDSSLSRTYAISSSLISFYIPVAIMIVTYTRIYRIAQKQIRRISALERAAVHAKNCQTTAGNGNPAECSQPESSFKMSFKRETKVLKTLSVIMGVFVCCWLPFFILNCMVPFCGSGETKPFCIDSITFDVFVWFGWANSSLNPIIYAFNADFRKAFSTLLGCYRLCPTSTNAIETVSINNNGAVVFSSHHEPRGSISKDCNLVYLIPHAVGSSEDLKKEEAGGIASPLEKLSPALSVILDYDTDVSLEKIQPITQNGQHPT

Mus musculus = experiment: Antinociceptive activity against formalin-induced inflammatory pain in mouse assessed as reduction of paw licking at 1 mg/kg, ip; format: functional; design: scale not given: the % may be the effect or the level left; conditions: route intraperitoneal

T1 sequence (P14416 whole entry): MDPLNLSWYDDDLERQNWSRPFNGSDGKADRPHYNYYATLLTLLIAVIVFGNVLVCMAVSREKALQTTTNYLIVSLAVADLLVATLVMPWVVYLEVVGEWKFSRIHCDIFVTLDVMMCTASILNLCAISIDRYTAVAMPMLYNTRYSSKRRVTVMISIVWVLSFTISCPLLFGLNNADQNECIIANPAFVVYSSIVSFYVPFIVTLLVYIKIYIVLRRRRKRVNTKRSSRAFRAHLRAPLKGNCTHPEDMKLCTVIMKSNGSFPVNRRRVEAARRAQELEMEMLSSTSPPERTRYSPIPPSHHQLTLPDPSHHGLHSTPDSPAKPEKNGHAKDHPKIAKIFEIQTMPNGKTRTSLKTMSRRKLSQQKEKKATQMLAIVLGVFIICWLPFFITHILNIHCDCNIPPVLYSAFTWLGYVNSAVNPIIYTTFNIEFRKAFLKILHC

| SMILES | Ki [1] | Ki (D(2) dopamine receptor [2]) | Ki [3] | Ki (D(4) dopamine receptor) | Emax [4] | Ki [5] | Ki [6] | Ki (D(3) dopamine receptor) | Ki (D(2) dopamine receptor [7]) | EC50 [8] | Ki [9] | Ki (D(1A) dopamine receptor) | Activity (Mus musculus) |
| --- | --- | --- | --- | --- | --- | --- | --- | --- | --- | --- | --- | --- | --- |
| Cc1ccc(CNCC2(F)CCN(C(=O)c3csc4ccccc34)CC2)nc1 | 2000 nM | 54 µM | 0.86 nM | 460 nM | 124% | 1.7 µM | 22 µM | 8.7 µM | 20 µM | 10 nM | 2.7 nM | 45 µM | – |
| Cc1ccc(CNCC2(F)CCN(C(=O)c3ccc(F)c(Cl)c3)CC2)nc1 [BEFIRADOL] | 4500 nM | 46 µM | 0.33 nM | 2000 nM | – | 3.7 µM | 23 µM | 10 µM | 15 µM | – | 1.1 nM | 26 µM | – |
| Cc1ccc(CNCC2(F)CCN(C(=O)c3coc4ccccc34)CC2)nc1 | 2800 nM | 28 µM | 1.1 nM | 590 nM | 101% | 2.8 µM | 53 µM | 12 µM | 27 µM | 16 nM | 4.2 nM | 48 µM | – |

Further lines, with some results ahead:

| Ki [1] | Ki (D(2) dopamine receptor [2]) | Ki [3] | Ki (D(4) dopamine receptor) | Emax [4] | Ki [5] | Ki [6] | Ki (D(3) dopamine receptor) | Ki (D(2) dopamine receptor [7]) | EC50 [8] | Ki [9] | Ki (D(1A) dopamine receptor) | SMILES | Activity (Mus musculus) |
| --- | --- | --- | --- | --- | --- | --- | --- | --- | --- | --- | --- | --- | --- |
| – | – | – | – | 91% | – | – | – | – | 18 nM | 27 nM | – | Cc1ccc(CNCC2(F)CCN(C(=O)c3cccs3)CC2)nc1 | 45% |
| – | – | – | – | 81% | – | – | – | – | 15 nM | 62 nM | – | Cc1ccc(CNCC2(F)CCN(C(=O)c3ccco3)CC2)nc1 | 35% |
| 2300 nM | 100 µM | 1.8 nM | 2000 nM | 116% | 3.5 µM | 18 µM | 19 µM | 73 µM | 17 nM | 6.2 nM | 34 µM | Cc1ccc(CNCC2(F)CCN(C(=O)c3cc(Br)cs3)CC2)nc1 | – |
